Molecular target: Tubulin (Homo sapiens) (UniProt P68371+Q9H4B7+P0DPH7+P68366+Q13509+Q71U36+P04350+Q3ZCM7+P07437+P68363+Q9BQE3+Q6PEY2+Q13885+Q9BVA1+Q9BUF5)
Assay: Inhibition of [3H]colchicine binding to tubulin (unknown origin) at 1 uM incubated for 10 mins relative to control
Format: protein-complex assay
Method in brief: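 Tubulin at 1.0 μM mixed with 5.0 μM [3H]colchicine and inhibitor at 1.0 μM, incubated 10 min at 37 °C.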

Row | inhibition [%] | SMILES
1 | 69 | COc1cc(C(=O)c2cn(-c3ccccn3)cc2-c2ccccc2)cc(OC)c1OC
2 | 66 | COc1cc(C(=O)c2cn(-c3ccccn3)cc2-c2ccco2)cc(OC)c1OC
